Ba/F3 V617F tox: loss of viability in JAK2V617F-driven Ba/F3 cells; Ba/F3 EpoR-JAK2V617F viability, ATP luminescence; inhibition, % at 5.6 µM; hit rate 1.1% among 220,000; AID 1446;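 active = inhibition above the campaign mean plus 3 SD over all tested compounds, cut at about 24% in these data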;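 also: cytokine-independent growth of Ba/F3 cells driven by EpoR plus mutant JAK2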
BaF3 tox: parental Ba/F3 viability inhibition as JAK2V617F counter-screen; hit rate 1.1% among 220,000; CellTiter-Glo ATP luminescence; AID 1486; inhibition, % at 5.6 µM;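 active = inhibition above a per-campaign cutoff, the mean inhibition of all tested compounds plus 3 SD, cut at about 27% in these data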
IEC-6 cytotox: IEC-6 cytotoxicity, counter-screen for KLF5 inhibitors. luminescence viability. inhibition, % at 5 µM. hit rate 0.78% among 290,000; in the data active = inhibition above about 22%
MT stabilize HCS: microtubule stabilizers in HeLa cells | HeLa tubulin immunostaining HCS, 24 h; share of cells brighter than vehicle mean+2SD | % tubulin-high responders, % at 10 µM | hit rate 0.83% among 200,000 | AID 2205;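 active = plate Z-score above 3 for both tubulin-high and condensed-nucleus cell shares, with cell loss under 80%, at 10 µM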;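 also: anti alpha tubulin signal scored within the nucleus-defined area of each cell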
KLF5 inhibitor: inhibitors of KLF5 expression | hit rate 0.23% among 290,000 | AID 1700 | DLD-1 KLF5 promoter-luciferase reporter, luminescence | inhibition, % at 5 µM;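 active = inhibition above a per-plate limit of that plate's mean compound inhibition plus 3 SD, cut at about 60% in these data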;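 also: higher means less KLF5 promoter-driven luciferase light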
b-catenin transl: beta-catenin nuclear translocation modulation. HeLa beta-catenin nuclear translocation, immunofluorescence imaging. nuclear translocation activity, % at 5 µM. hit rate 0.3% among 190,000. AID 1665;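 active = nuclear translocation activity above 50% at 5 µM, with a well cell count of 50 or more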;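 also: per-cell ratio of nuclear to cytoplasmic median beta-catenin stain intensity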
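Technique: fluorescence imaging of beta-catenin antibody stain plus DAPI / Material: human HeLa cell line / Incubation: compound treatment 24 h, 37°C, 5% CO2 / Read-out basis: % activation of per-cell nuclear versus cytoplasmic median beta-catenin signal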
BaF3 tox 2: parental Ba/F3 viability inhibition for JAK2V617F counter-screen; inhibition, % at 5.6 µM; shares compounds with Ba/F3 V617F tox; hit rate 31% among 580; AID 1520; CellTiter-Glo luminescence; cells kept alive by added IL-3;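 active = cell growth inhibition above the hit limit set in the earlier mutant JAK2 cell screen, cut at about 27% in these data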
JAK2V617F conf: Ba/F3 EpoR-JAK2V617F viability loss, confirmation | inhibition, % at 5.6 µM | CellTiter-Glo luminescence | shares compounds with Ba/F3 V617F tox | hit rate 66% among 580;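 active = mean inhibition above the hit cutoff derived in the earlier primary screen, cut at about 25% in these data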;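 also: higher means lower luminescence from reduced cell ATP and viability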
Numbers stand for hits; . = inactive; / = no result shown. A selection: hits, their analogues and other compounds. The true share with any hit is near 2.1%.

SMILES | Ba/F3 V617F tox | BaF3 tox | IEC-6 cytotox | MT stabilize HCS | KLF5 inhibitor | b-catenin transl | BaF3 tox 2 | JAK2V617F conf
CS(=O)(=O)N(CC(=O)N1CCOCC1)c1ccc2c(c1)OCO2 | . | . | . | . | . | . | / | /
O=C(Nc1nc(-c2ccc(Cl)cc2Cl)cs1)C1CCCO1 (configuration not stated) | 28 | . | . | . | . | / | . | .
O=C(c1ccccc1)c1ccccc1N1C(=O)C=CC1=O | 32 | . | . | / | . | . | . | 26
OCCCc1nc2ccccc2[nH]1 | . | . | . | . | . | . | / | /
Cc1cccc(C(=O)NNC(=O)CCCCC(=O)NNC(=O)c2cccc(C)c2)c1 | / | / | . | / | . | / | / | /
CCCN1C(=O)/C(=C\C=C2\N(CC)c3ccccc3C2(C)C)SC1=S | . | . | . | . | . | . | / | /
COc1ccc(C2(C)NC(=O)N(CC(=O)NCc3ccccc3)C2=O)cc1OC (configuration not stated) | / | / | . | / | . | / | / | /
CCOc1ccc(NCCC#N)cc1 | 44 | . | . | . | . | . | . | .
CN(c1ccccc1)S(=O)(=O)c1cccc(C(=O)NCCc2ccc(O)c(O)c2)c1 | 32 | . | . | . | . | . | . | 67
COc1ccc(-c2nnnn2C)cc1S(=O)(=O)Nc1ccc(C)cc1C | / | / | . | / | . | / | / | /
CC1CCN(C(=O)COC(=O)c2ccc(F)c(S(=O)(=O)N3CCOCC3)c2)CC1 | / | / | . | / | . | / | / | /
N#Cc1cc(Nc2c(N)nc[nH]c2=O)c([N+](=O)[O-])cc1C#N | / | / | . | / | . | / | / | /
O=C(NC1(C(F)(F)F)Oc2ccccc2O1)N1CCCC1 | 40 | . | . | . | . | . | . | 36
Cc1cccc(OCC(=O)Nc2cc(C)ccc2O)c1 | 37 | . | . | . | . | . | . | 67
CCCc1n(CC(O)COCc2ccccc2)c2ccccc2[n+]1C (configuration not stated) | . | 33.8 | . | . | . | . | / | /
CC1=CSC2=NC(=O)/C(=C/c3cccc(OC(=O)c4ccco4)c3)C(=N)N12 | 34 | . | . | . | . | . | . | .
CC(C)(C)NC(=O)C(c1ccncc1)N(Cc1cccs1)C(=O)Cn1nnc(-c2ccc(F)cc2)n1 (configuration not stated) | . | . | . | . | . | . | / | /
Oc1ccc(-c2csc(-c3ccccc3)n2)cc1O | 57 | . | . | . | . | . | 27 | 93
Nc1ccc2c(c1)C(=O)C(=O)c1ccccc1-2 | 44 | . | . | . | . | / | 107 | 99
O=C(Nc1ccc(F)cc1)c1ccc(Br)c(S(=O)(=O)N2CCOCC2)c1 | / | / | . | / | . | / | / | /
C[n+]1ccccc1/C=C1\Sc2ccccc2N1CCO | / | / | . | / | . | / | / | /
O=C(O)CC(NC(=O)Nc1ccccc1)c1ccc(OC2CCCC2)cc1 (configuration not stated) | 32.7 | . | . | . | . | . | . | .
COc1ccc(N(C)S(=O)(=O)c2cccc(C(=O)Nc3ccc(-n4cnnn4)cc3)c2)cc1 | 40 | . | . | . | . | . | . | 26
Cc1ccc(/C=N/NC(=O)C(=O)N/N=C/c2ccc(C)o2)o1 | 45 | . | . | . | . | . | . | .
Cc1ccnn1CCC(=O)O | . | . | . | / | . | . | / | /
SMILES | Ba/F3 V617F tox | BaF3 tox | IEC-6 cytotox | MT stabilize HCS | KLF5 inhibitor | b-catenin transl | BaF3 tox 2 | JAK2V617F conf
NC(=O)c1c(-c2ccc(Cl)cc2Cl)csc1NC(=O)Cc1ccccc1 | 38 | . | . | . | . | . | 40 | 65
COc1ccc(-n2ccn3c(CCC(=O)N4CCN(c5cccc(C)c5C)CC4)nnc3c2=O)cc1 | / | / | . | / | . | / | / | /
CCCCC(=O)NC(c1ccc([N+](=O)[O-])cc1)c1c(O)ccc2ccccc12 (configuration not stated) | . | . | . | . | . | . | / | /
CCCS(=O)(=O)c1ncc(Cl)c(C(=O)Nc2ccc(S(=O)(=O)Nc3ncccn3)cc2)n1 | / | / | . | / | . | / | / | /
Clc1ccc(CNCCC2=CCCCC2)cc1 | . | . | . | . | . | . | / | /
COCCn1c(=S)[nH]c2cc(C(=O)N3CCN(c4ccc(F)cc4)CC3)ccc2c1=O | 51.0 | . | . | . | . | . | . | .
Cc1ccccc1N1CCN(Cc2c[nH]c3ccccc23)CC1 | 35 | . | . | . | . | / | . | 29
Cc1cc(C(=O)CSc2nc3ccccc3o2)c(C)n1CC1CCCO1 (configuration not stated) | . | . | . | . | . | . | / | /
Cc1c(Cc2ccccc2)c(=O)oc2c(O)c(O)ccc12 | 44 | . | . | . | . | . | . | 64
O=C(c1ccccc1)C(CCC(CN1CCOCC1)C(=O)c1ccccc1)CN1CCOCC1 (configuration not stated) | 44 | . | . | . | . | . | . | 100
CCC1CCCCN1C(=O)c1ccc(OC2CCN(C(=O)C3CC3)CC2)cc1 (configuration not stated) | . | . | . | . | . | . | / | /
CCC(C)N1C(=O)S/C(=C/c2ccc3c(c2)n(C)c(=O)n3C)C1=O (configuration not stated) | 67 | . | . | . | . | . | . | .
COc1ccccc1S(=O)(=O)n1cc(Cc2ccccc2)c(N)n1 | 100 | . | . | . | . | . | . | .
Cc1ccc2nc(C)cc(Nc3ccc([N+](=O)[O-])cc3)c2c1 | 38 | . | . | . | . | . | . | 82
CCOC(=O)C(C)Sc1nc(-c2ccccc2)nc2ccccc12 (configuration not stated) | . | . | . | . | . | . | / | /
Cc1ccc(S(=O)(=O)Nc2cc(C)cn(Cc3ccc(F)cc3)c2=O)cc1 | / | / | . | / | . | / | / | /
CCCc1nc2n[nH]c(N)c2c2c1CCC2 | . | . | . | . | . | . | / | /
CCN(CC)C(=O)C1=C(C)NC(=O)NC1c1c(F)cccc1Cl (configuration not stated) | 29 | . | . | . | . | . | . | .
N#Cc1c(NC(=O)c2ccccc2)sc2c1CCCCC2 | . | . | . | . | . | . | / | /
CCOc1ccc(C2CC(=O)c3c([nH]c(C(=O)OC)c3C)C2)cc1OC (configuration not stated) | . | . | . | . | . | . | / | /
COc1ccc(OC)c(Nc2nc(NCCO)c3ccccc3n2)c1 | / | / | . | / | . | / | / | /
CN1/C(=C\C(=S)NC(=O)c2ccc([N+](=O)[O-])cc2)C(C)(C)c2ccccc21 | . | . | . | . | . | . | / | /
O=S(=O)(CCSc1nc2ccccc2o1)c1nc2ccccc2s1 | 83 | . | . | . | . | / | 29 | 99
Cc1ccc(Cl)cc1N1CCN(CC(O)COCc2ccco2)CC1 (configuration not stated) | 98 | . | . | . | . | . | . | .
Cc1cnc(NC(=O)CSc2ccc(Cl)cc2)s1 | . | . | . | . | . | . | / | /
COc1ccc(NC(=O)N(Cc2cc3cc(OC)ccc3[nH]c2=O)CC2CCCO2)cc1 (configuration not stated) | . | . | . | . | . | . | / | /
